Reference: ChEMBL document CHEMBL1140861, “Short antisense oligonucleotides with novel 2'-4' conformationaly restricted nucleoside analogues show improved potency without increased toxicity in animals” (J Med Chem, 2009)
Activity calls are given as the source filed them. The rule behind the calls is not given here.

Columns and labels:
[1] = tested on: Mus musculus; assay: Reduction of PTEN mRNA level in ip dosed BALB/c mouse liver administered twice a week for 3 weeks measured after 72 hrs of last dose; assay type: functional
In short: (§1)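 Male Balb/c mice, 6 weeks old, dosed ip twice weekly for 3 weeks at 0.5, 1.5, 4.7 and 15 mg/kg (two ASOs) or 0.7, 2.3, 7.2 and 23 mg/kg (MOE control); sacrificed 72 h after last dose; ALT, liver PTEN mRNA, liver and spleen weights and body weight gain assessed; ED50 derived; errors as sd.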

[2] = tested on: Mus musculus; assay: Hepatotoxicity in BALB/c mouse assessed as increase in liver ALT level at 0.5 mg/kg, ip administered twice a week for 3 weeks measured after 72 hrs of last dose; assay type: toxicity, organism-based; design: dose 0.5 mg/kg, route intraperitoneal; settings: in vivo; in short: as §1
[3] = tested on: Mus musculus; assay: Hepatotoxicity in BALB/c mouse assessed as increase in liver ALT level at 60 mg/kg, ip after 72 hrs; assay type: toxicity, organism-based; design: dose 60 mg/kg, route intraperitoneal; settings: in vivo
[4] = species on record: Mus musculus; assay: Binding affinity to mouse PTEN mRNA assessed as melting temperature
In short: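 Tm of ASO–RNA duplex, i.e. melting temperature of the ASO hybridised to its complementary RNA.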

[5] = tested on: Mus musculus; assay: Reduction of PTEN level in ip dosed BALB/c mouse liver at 37 mg/kg by Western blot analysis; assay type: functional, organism-based; design: dose 37 mg/kg
[6] = tested on: Mus musculus; assay: Reduction of PTEN mRNA level in ip dosed BALB/c mouse liver after 72 hrs; assay type: functional
[7] = tested on: Mus musculus; assay: Toxicity in BALB/c mouse assessed as reduction in body weight at 0.5 mg/kg, ip administered twice a week for 3 weeks measured after 72 hrs of last dose; assay type: organism-based; design: dose 0.5 mg/kg, route intraperitoneal; settings: in vivo; in short: as §1
[8] = tested on: Mus musculus; assay: Toxicity in BALB/c mouse assessed as reduction in body weight at 4.7 mg/kg, ip administered twice a week for 3 weeks measured after 72 hrs of last dose; assay type: organism-based; design: dose 4.7 mg/kg, route intraperitoneal; settings: in vivo; in short: as §1
[9] = tested on: Mus musculus; assay: Toxicity in BALB/c mouse assessed as reduction in body weight at 1.5 mg/kg, ip administered twice a week for 3 weeks measured after 72 hrs of last dose; assay type: organism-based; design: dose 1.5 mg/kg, route intraperitoneal; settings: in vivo; in short: as §1
[10] = tested on: Mus musculus; assay: Reduction of PTEN mRNA level in BALB/c mouse liver at 60 mg/kg, ip after 72 hrs; assay type: functional, organism-based; design: dose 60 mg/kg
[11] = tested on: Mus musculus; assay: Hepatotoxicity in BALB/c mouse assessed as increase in liver ALT level at 4.7 mg/kg, ip administered twice a week for 3 weeks measured after 72 hrs of last dose; assay type: toxicity, organism-based; design: dose 4.7 mg/kg, route intraperitoneal; settings: in vivo; in short: as §1
[12] = tested on: Mus musculus; assay: Hepatotoxicity in BALB/c mouse assessed as increase in liver ALT level at 15 mg/kg, ip administered twice a week for 3 weeks measured after 72 hrs of last dose; assay type: toxicity, organism-based; design: dose 15 mg/kg, route intraperitoneal; settings: in vivo; in short: as §1
[13] = tested on: bEND; assay: Reduction in mouse PTEN mRNA level expressed in mouse bEND cells; assay type: functional, cell-based
In short: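 bEND mouse brain endothelial cells transfected with ASO using lipofectin; PTEN mRNA reduction measured over a dose range; IC50 taken from dose-response curves.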

[14] = tested on: Mus musculus; assay: Hepatotoxicity in BALB/c mouse assessed as increase in liver ALT level at 1.5 mg/kg, ip administered twice a week for 3 weeks measured after 72 hrs of last dose; assay type: toxicity, organism-based; design: dose 1.5 mg/kg, route intraperitoneal; settings: in vivo; in short: as §1
[15] = tested on: Mus musculus; assay: Reduction of PTEN mRNA level in BALB/c mouse liver at 37 mg/kg, ip after 72 hrs; assay type: functional, organism-based; design: dose 37 mg/kg
[16] = tested on: Mus musculus; assay: Hepatotoxicity in BALB/c mouse assessed as increase in liver ALT level at 0.7 mg/kg, ip administered twice a week for 3 weeks measured after 72 hrs of last dose; assay type: toxicity, organism-based; design: dose 0.7 mg/kg, route intraperitoneal; settings: in vivo; in short: as §1
[17] = tested on: Mus musculus; assay: Hepatotoxicity in BALB/c mouse assessed as increase in liver ALT level at 23 mg/kg, ip administered twice a week for 3 weeks measured after 72 hrs of last dose; assay type: toxicity, organism-based; design: dose 23 mg/kg, route intraperitoneal; settings: in vivo; in short: as §1
[18] = tested on: Mus musculus; assay: Toxicity in BALB/c mouse assessed as reduction in body weight at 15 mg/kg, ip administered twice a week for 3 weeks measured after 72 hrs of last dose; assay type: organism-based; design: dose 15 mg/kg, route intraperitoneal; settings: in vivo; in short: as §1
[19] = tested on: Mus musculus; assay: Hepatotoxicity in BALB/c mouse assessed as increase in liver ALT level at 7.2 mg/kg, ip administered twice a week for 3 weeks measured after 72 hrs of last dose; assay type: toxicity, organism-based; design: dose 7.2 mg/kg, route intraperitoneal; settings: in vivo; in short: as §1
[20] = tested on: Mus musculus; assay: Hepatotoxicity in BALB/c mouse assessed as increase in liver ALT level at 2.3 mg/kg, ip administered twice a week for 3 weeks measured after 72 hrs of last dose; assay type: toxicity, organism-based; design: dose 2.3 mg/kg, route intraperitoneal; settings: in vivo; in short: as §1
[21] = tested on: Mus musculus; assay: Reduction of PTEN mRNA level in BALB/c mouse liver at 32 mg/kg, ip after 72 hrs; assay type: functional, organism-based; design: dose 32 mg/kg
In short: (§2)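 Balb/c mice, 6 weeks old, n = 4 per dose group, single ip doses of 32, 66 or 100 mg/kg; killed 72 h after administration; serum ALT and liver PTEN mRNA quantified after sacrifice; errors as sd.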

[22] = tested on: Mus musculus; assay: Reduction of PTEN mRNA level in BALB/c mouse liver at 100 mg/kg, ip after 72 hrs; assay type: functional; in short: as §2
[23] = tested on: Mus musculus; assay: Hepatotoxicity in BALB/c mouse assessed as increase in liver ALT level at 100 mg/kg, ip after 72 hrs; assay type: toxicity, organism-based; design: dose 100 mg/kg, route intraperitoneal; settings: in vivo; in short: as §2
[24] = tested on: Mus musculus; assay: Hepatotoxicity in BALB/c mouse assessed as increase in liver ALT level at 32 mg/kg, ip after 72 hrs; assay type: toxicity, organism-based; design: dose 32 mg/kg, route intraperitoneal; settings: in vivo; in short: as §2
[25] = tested on: Mus musculus; assay: Metabolic stability in BALB/c mouse liver assessed as antisense oligonucleotide level at 18 mg/kg; assay type: ADME, organism-based; design: dose 18 mg/kg; settings: in vivo
[26] = tested on: Mus musculus; assay: Hepatotoxicity in BALB/c mouse assessed as increase in liver ALT level at 66 mg/kg, ip after 72 hrs; assay type: toxicity, organism-based; design: dose 66 mg/kg, route intraperitoneal; settings: in vivo; in short: as §2
[27] = tested on: Mus musculus; assay: Reduction of PTEN mRNA level in BALB/c mouse liver at 66 mg/kg, ip after 72 hrs; assay type: functional, organism-based; design: dose 66 mg/kg; in short: as §2
[28] = tested on: Mus musculus; assay: Hepatotoxicity in ip dosed BALB/c mouse assessed as increase in liver ALT level at 5 to 10 times of ED50 after 72 hrs; assay type: toxicity, organism-based; settings: in vivo

## COCCO[C@@H]1[C@H](O)[C@@H](COP(O)(=S)O[C@H]2[C@@H](OCCOC)[C@H](n3cc(C)c(=O)[nH]c3=O)O[C@@H]2COP(O)(=S)O[C@H]2[C@@H](OCCOC)[C@H](n3cnc4c(=O)[nH]c(N)nc43)O[C@@H]2COP(O)(=S)O[C@H]2[C@@H](OCCOC)[C@H](n3cc(C)c(N)nc3=O)O[C@@H]2COP(O)(=S)O[C@H]2[C@@H](OCCOC)[C@H](n3cc(C)c(=O)[nH]c3=O)O[C@@H]2COP(O)(=S)O[C@H]2[C@@H](O)[C@H](n3cnc4c(N)ncnc43)O[C@@H]2COP(O)(=S)O[C@H]2[C@@H](O)[C@H](n3cnc4c(=O)[nH]c(N)nc43)O[C@@H]2COP(O)(=S)O[C@H]2[C@@H](O)[C@H](n3cc(C)c(N)nc3=O)O[C@@H]2COP(O)(=S)O[C@H]2[C@@H](O)[C@H](n3cc(C)c(N)nc3=O)O[C@@H]2COP(O)(=S)O[C@H]2C[C@H](n3cc(C)c(=O)[nH]c3=O)O[C@@H]2COP(O)(=S)O[C@H]2[C@@H](O)[C@H](n3cc(C)c(N)nc3=O)O[C@@H]2COP(O)(=S)O[C@H]2C[C@H](n3cc(C)c(=O)[nH]c3=O)O[C@@H]2COP(O)(=S)O[C@H]2[C@@H](O)[C@H](n3cnc4c(=O)[nH]c(N)nc43)O[C@@H]2COP(O)(=S)O[C@H]2[C@@H](O)[C@H](n3cnc4c(=O)[nH]c(N)nc43)O[C@@H]2COP(O)(=S)O[C@H]2[C@@H](O)[C@H](n3cnc4c(N)ncnc43)O[C@@H]2COP(O)(=S)O[C@H]2[C@@H](OCCOC)[C@H](n3cc(C)c(=O)[nH]c3=O)O[C@@H]2COP(O)(=S)O[C@H]2[C@@H](OCCOC)[C@H](n3cc(C)c(=O)[nH]c3=O)O[C@@H]2COP(O)(=S)O[C@H]2[C@@H](OCCOC)[C@H](n3cc(C)c(=O)[nH]c3=O)O[C@@H]2COP(O)(=S)O[C@H]2[C@@H](OCCOC)[C@H](n3cnc4c(=O)[nH]c(N)nc43)O[C@@H]2COP(O)(=S)O[C@H]2[C@@H](OCCOC)[C@H](n3cnc4c(N)ncnc43)O[C@@H]2CO)O[C@H]1n1cc(C)c(N)nc1=O (stereo partly specified)
[1]
  ED50: 9.5 mg/kg
[2]
  Activity: Non-toxic
[3]
  Activity: Non-toxic
[4]
  Tm: 67.9 °C
[5]
  Activity: Active
[6]
  ED50: 36 mg/kg
[7]
  Activity: Non-toxic
[8]
  Activity: Non-toxic
[9]
  Activity: Non-toxic
[10]
  Activity: Active
[11]
  Activity: Non-toxic
[12]
  Activity: Non-toxic
[13]
  IC50: 6.2 nM
[14]
  Activity: Non-toxic
[15]
  Activity: Active
[16]
  Activity: Non-toxic
[17]
  Activity: Non-toxic
[18]
  Activity: Non-toxic
[19]
  Activity: Non-toxic
[20]
  Activity: Non-toxic

## Cc1cn([C@@H]2O[C@@]3(COP(O)(=S)O[C@H]4[C@H]5OC[C@]4(COP(O)(=S)O[C@H]4C[C@H](n6cc(C)c(=O)[nH]c6=O)O[C@@H]4COP(O)(=S)O[C@H]4[C@@H](O)[C@H](n6cnc7c6N=CNC7N)O[C@@H]4COP(O)(=S)O[C@H]4[C@@H](O)[C@H](n6cnc7c(=O)[nH]c(N)nc76)O[C@@H]4COP(O)(=S)O[C@H]4[C@@H](O)[C@H](n6ccc(N)nc6=O)O[C@@H]4COP(O)(=S)O[C@H]4[C@@H](O)[C@H](n6cnc7c(N)ncnc76)O[C@@H]4COP(O)(=S)O[C@H]4[C@@H](O)[C@H](n6ccc(N)nc6=O)O[C@@H]4COP(O)(=S)O[C@H]4[C@@H](O)[C@H](n6cc(C)c(=O)[nH]c6=O)O[C@@H]4COP(O)(=S)O[C@H]4[C@@H](O)[C@H](n6cnc7c(=O)[nH]c(N)nc76)O[C@@H]4COP(O)(=S)O[C@H]4[C@@H](O)[C@H](n6cnc7c(=O)[nH]c(N)nc76)O[C@@H]4COP(O)(=S)O[C@H]4[C@@H](O)[C@H](n6ccc(N)nc6=O)O[C@@H]4COP(O)(=S)O[C@H]4[C@H]6OC[C@]4(COP(O)(=S)O[C@H]4[C@H]7OC[C@]4(CO)O[C@H]7n4cc(C)c(=O)[nH]c4=O)O[C@H]6n4cc(C)c(N)nc4=O)O[C@H]5n4cc(C)c(=O)[nH]c4=O)CO[C@@H]2[C@@H]3O)c(=O)nc1N (stereo partly specified)
[21]
  Activity: Active
[1]
  ED50: 2.1 mg/kg
[22]
  Activity: Active
[23]
  Activity: Toxic
[24]
  Activity: Non-toxic
[3]
  Activity: Non-toxic
[4]
  Tm: 60.6 °C
[5]
  Activity: Active
[25]
  Stability: 25 µg/g
[6]
  ED50: 6 mg/kg
[10]
  Activity: Active
[26]
  Activity: Toxic
[27]
  Activity: Active
[13]
  IC50: 4.9 nM
[28]
  Activity: Toxic
[15]
  Activity: Active
